We go through one compound from ChEMBL document CHEMBL4706762, “Massively Parallel Optimization of the Linker Domain in Small Molecule Dimers Targeting a Toxic r(CUG) Repeat Expansion” (ACS Med Chem Lett, 2021).

Active and inactive are the calls of the source. The rule behind the calls is not given here.

Assay [1] has as its system Myotube. The assay can be described thus: Effect on alternative splicing of MAP4K4 exon 22a in DM1-patient derived myotubes at 0.04 to 1 uM measured after 48 hrs by RT-qPCR analysis. To be noted: Homo sapiens, dose 0.04-1 µM. It is filed as functional.
Assay [2] has as its target r(CUG) repeat expansion. The assay can be described thus: Binding affinity to r(CUG)12 RNA repeat (unknown origin) measured after 10 mins by fluorescence assay. It is filed as nucleic-acid assay.
The subject of assay [3] is Nucleic Acid. The assay can be described thus: Binding affinity to r(CG)8 RNA repeat (unknown origin) measured after 10 mins by fluorescence assay. It is filed as nucleic-acid assay.
In assay [4] the test system is Myotube. The assay can be described thus: Effect on MBNL1 exon 5 splicing in wild type human myotubes at 0.04 to 1 uM measured after 48 hrs by RT-qPCR analysis. In kind it is functional. To be noted: dose 0.04-1 µM.
In assay [5] the test system is r(CUG) repeat expansion. The assay is described as follows: Binding affinity to r(CUG)exp RNA repeat in DM1-patient derived myotubes assessed as reduction in number of r(CUG)exp-MBNL1 foci at 1 uM measured after 48 hrs by RNA fluorescence in situ hybridization assay. The note with it: Homo sapiens, Myotube. The arrangement: scale not given: the % may be the effect or the level left. The essentials:
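Nuclear foci counted in DM1 myotubes by confocal imaging: MBNL1 by immunofluorescence, r(CUG)exp by RNA FISH. Foci per nucleus from 40 nuclei per replicate, n = 3; Student's t-test.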

Assay [6] has as its system r(CUG) repeat expansion. The assay is described as follows: Binding affinity to [5'-32P]-r(CUG)10 RNA (unknown origin) assessed as induction of RNA cleavage at 5 uM measured after 24 hrs by gel electrophoresis method relative to control. In kind it is nucleic-acid assay. The essentials: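 5′-radiolabeled r(CUG)10 incubated with agent; cleavage fragments resolved by gel electrophoresis; n = 3, one-way ANOVA.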

Assay [7] is described as follows: Reduction in DMPK transcription in DM1-patient derived myotubes at 0.04 to 1 uM measured after 48 hrs by RT-qPCR analysis. In kind it is functional, Homo sapiens, Myotube. The arrangement: scale not given: the % may be the effect or the level left. The note with it: dose 0.04-1 µM. The essentials:
(§1)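 Transcript levels, either DMPK or r(CUG) repeat-containing mRNAs, quantified by RT-qPCR in treated DM1 myotubes; n = 6, one-way ANOVA.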

The subject of assay [8] is Myotube. The assay is described as follows: Effect on DMPK transcription in wild type human myotubes at 0.04 to 1 uM measured after 48 hrs by RT-qPCR analysis. The note with it: dose 0.04-1 µM. In kind it is functional.
Assay [9] has as its system r(CUG) repeat expansion. The assay is described as follows: Binding affinity to r(CUG)exp RNA repeat in DM1-patient derived myotubes assessed as improvement in MBNL1 exon 5 splicing defect at 0.04 to 1 uM measured after 48 hrs by RT-qPCR analysis relative to control. In kind it is tissue-based. The note with it: Homo sapiens, Myotube, dose 0.04-1 µM. The method in brief: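 Dose–response for MBNL1 exon 5 splicing rescue in DM1 patient myotubes (1300 r(CUG) repeats) after 48 h treatment; n = 6, SD, one-way ANOVA.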

Assay [10] concerns r(CUG) repeat expansion. The assay can be described thus: Binding affinity to wild-type DMPK r(CUG)20 RNA repeat in DM1 patient-derived myotubes at 1 uM measured after 48 hrs by RT-qPCR analysis. To be noted: Homo sapiens, Myotube. The method in brief: as §1
Assay [11] relates to r(CUG) repeat expansion. The assay can be described thus: Binding affinity to CASK r(CUG)16 RNA repeat in DM1 patient-derived myotubes at 1 uM measured after 48 hrs by RT-qPCR analysis. To be noted: Homo sapiens, Myotube. The method in brief: as §1
In assay [12] the test system is r(CUG) repeat expansion. The assay is described as follows: Binding affinity to MAP3K4 r(CUG)11 RNA repeat in DM1 patient-derived myotubes at 1 uM measured after 48 hrs by RT-qPCR analysis. In kind it is tissue-based. To be noted: Homo sapiens, Myotube. The essentials: as §1
Assay [13] deals with r(CUG) repeat expansion. The assay is described as follows: Binding affinity to LRP8 r(CUG)11 RNA repeat repeat in DM1 patient-derived myotubes at 1 uM measured after 48 hrs by RT-qPCR analysis. To be noted: Homo sapiens, Myotube. The method in brief: as §1
In assay [14] the test system is r(CUG) repeat expansion. The assay can be described thus: Binding affinity to SCUBE2 r(CUG)7 RNA repeat in DM1 patient-derived myotubes at 1 uM measured after 48 hrs by RT-qPCR analysis. To be noted: Homo sapiens, Myotube. The essentials: as §1
Assay [15] has as its system r(CUG) repeat expansion. The assay can be described thus: Binding affinity to SORCS2 r(CUG)7 RNA repeat in DM1 patient-derived myotubes at 1 uM measured after 48 hrs by RT-qPCR analysis. The note with it: Homo sapiens, Myotube. The method in brief:
as §1

For the compound `CNCCCCN(CC(=O)N(CCN)CC(=O)N(CCCNC(=O)CCCOc1cccc(-c2nc3ccc(-c4nc5cc(N6CCN(C)CC6)ccc5[nH]4)cc3[nH]2)c1)CC(=O)NCCCCCC(=O)NCCCCNCCCNC(=O)c1csc(-c2csc(CCNC(=O)[C@@H](NC(=O)[C@@H](C)[C@H](O)[C@@H](C)NC(=O)[C@@H](NC(=O)c3nc([C@H](CC(N)=O)NC[C@H](N)C(N)=O)nc(N)c3C)[C@@H](O[C@@H]3O[C@@H](CO)[C@@H](O)[C@H](O)[C@@H]3O[C@@H]3O[C@H](CO)[C@@H](O)[C@H](OC(N)=O)[C@@H]3O)c3cnc[nH]3)[C@@H](C)O)n2)n1)C(=O)CN(C)C(=O)CN(CCCn1ccnc1)C(=O)CCCOc1cccc(-c2nc3ccc(-c4nc5cc(N6CCN(C)CC6)ccc5[nH]4)cc3[nH]2)c1`, the outcome in assay [1], in assay [3], in assay [4], in assay [8], in [10] and in [11] was inactive. The outcome in assay [12], in assay [13], in [14] and in assay [15] was inactive. In assay [2], this compound showed an EC50 of 120 nM. The Activity was 30% in [5], above 70% in assay [6], 35% in assay [7] and 30% in assay [9].
